Results taken from ChEMBL document CHEMBL2016500, “Discovery and evaluation of spirocyclic derivatives as antagonists of the neuropeptide Y5 receptor” (Bioorg Med Chem Lett, 2012).
Active and inactive are the calls of the source. The calls are words filed in the database; no cut-off is given here.

Experiments:
[1] = system: Rattus norvegicus; assay: Antiobesity activity in diet-induced obese rat assessed as decrease body weight at 5 mg/kg bid; assay type: functional, organism-based; set-up: dose 5 mg/kg
In short: (§1)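 Diet-induced obese rats dosed 5 mg/kg bid over a 4-day study. Food intake and body weight followed.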

[2] = target: T1, Neuropeptide Y receptor type 5 (Homo sapiens, UniProt Q15761); assay: Displacement of [125I]PPY from human recombinant NPYY5 receptor expressed in insect Sf9 membranes; assay type: cell membranes
T1 sequence (Q15761 whole entry): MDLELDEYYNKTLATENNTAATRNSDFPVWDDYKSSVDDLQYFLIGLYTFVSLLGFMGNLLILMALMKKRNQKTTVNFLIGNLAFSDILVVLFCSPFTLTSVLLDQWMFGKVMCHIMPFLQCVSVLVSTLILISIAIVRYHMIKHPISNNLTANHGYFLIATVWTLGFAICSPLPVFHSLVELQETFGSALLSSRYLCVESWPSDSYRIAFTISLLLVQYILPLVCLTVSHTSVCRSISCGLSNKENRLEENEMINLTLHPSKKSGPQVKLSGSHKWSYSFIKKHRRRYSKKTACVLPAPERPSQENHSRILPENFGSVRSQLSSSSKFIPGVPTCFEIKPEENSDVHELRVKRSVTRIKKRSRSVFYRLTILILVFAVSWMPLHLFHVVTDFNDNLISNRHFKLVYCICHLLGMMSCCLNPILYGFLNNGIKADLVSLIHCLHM

[3] = system: Liver microsomes; assay: Intrinsic clearance in rat liver microsomes; assay type: ADME, Microsome
In short: (§2)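 Metabolic stability in human or rat liver microsome preparations. Total intrinsic clearance scaled from in vitro microsomal half-life, given in […].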

[4] = system: Liver microsomes; assay: Intrinsic clearance in human liver microsomes; assay type: ADME, Microsome; in short: as §2
[5] = system: Plasma; assay: Unbound fraction in diet-induced obese rat plasma at 5 mg/kg bid; assay type: ADME, organism-based; set-up: dose 5 mg/kg; conditions: in vivo
In short: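 Diet-induced obese rats given 5 mg/kg bid. Unbound drug concentrations measured in plasma and brain.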

[6] = target: T2, Neuropeptide Y receptor type 1 (Homo sapiens, UniProt P25929); assay: Binding affinity to human NPYY1
T2 sequence (P25929 whole entry): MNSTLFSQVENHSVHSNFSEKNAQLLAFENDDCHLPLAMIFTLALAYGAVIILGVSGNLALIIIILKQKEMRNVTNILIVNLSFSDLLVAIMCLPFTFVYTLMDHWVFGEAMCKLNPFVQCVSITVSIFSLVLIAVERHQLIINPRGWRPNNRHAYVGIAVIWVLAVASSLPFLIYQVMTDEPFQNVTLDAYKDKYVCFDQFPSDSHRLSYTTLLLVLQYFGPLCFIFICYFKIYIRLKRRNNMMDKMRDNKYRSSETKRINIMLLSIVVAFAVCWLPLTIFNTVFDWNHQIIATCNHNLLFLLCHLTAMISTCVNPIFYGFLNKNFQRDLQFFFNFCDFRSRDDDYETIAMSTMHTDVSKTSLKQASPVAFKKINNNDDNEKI

[7] = Ratio of unbound fraction in plasma to brain in rat; assay type: ADME, cell-free
In short: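 Unbound fraction measured separately in rat plasma and in rat brain; the value is expressed as fu,plasma/fu,brain.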

[8] = system: Rattus norvegicus; assay: Antiobesity activity in diet-induced obese rat assessed as decrease in food intake at 5 mg/kg bid; assay type: functional; set-up: scale not given: the % may be the effect or the level left; in short: as §1
[9] = Ratio of unbound fraction in rat brain at 5 mg/kg bid to Ki for human recombinant NPYY5 receptor expressed in insect Sf9 membranes; assay type: ADME, organism-based, Membrane; set-up: dose 5 mg/kg; conditions: in vivo
In short: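 Unbound drug concentrations were measured in plasma and brain of diet-induced obese rats dosed at 5 mg/kg bid. The ratio is unbound brain concentration divided by Ki.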

[10] = system: Brain; assay: Unbound concentration in diet-induced obese rat brain at 5 mg/kg bid; conditions: in vivo
[11] = Half life in rat; assay type: ADME, organism-based; conditions: in vivo
[12] = Oral bioavailability in rat; assay type: ADME, organism-based; conditions: in vivo

SMILES | Ki [2] | CLint [3] | CLint [4] | also measured
O=C1O[C@]2(CC[C@H](C(=O)Nc3ccn(-c4ccccc4F)n3)CC2)c2cnccc21 |  |  |  | Activity [1]: Active
CN(C(=O)Nc1ccn(-c2ccccc2F)n1)[C@H]1CC[C@@]2(CC1)Cc1cnccc1C(=O)O2 | 188 nM |  |  | 
CN(C(=O)Nc1cnc(-c2ccccc2)cn1)[C@H]1CC[C@@]2(CC1)Cc1ccccc1C(=O)O2 | 4.6 nM | 333 mL/min/kg | 59 mL/min/kg | 
CN(C(=O)Nc1cnc(-c2ccccc2)cn1)[C@H]1CC[C@@]2(CC1)Cc1cnccc1C(=O)O2 | 82 nM | 86 mL/min/kg | < 26 mL/min/kg | 
CC(C)(C)S(=O)(=O)N[C@H]1CC[C@H](C(=O)Nc2ccc(C(F)(F)F)cn2)CC1 | 5 nM |  |  | 
O=C(CC1CCC2(CC1)Cc1ccccc1C(=O)O2)Nc1cnc(-c2ccccc2)cn1 (mixture of isomers) | 301 nM |  |  | 
CN(C(=O)Nc1ccn(-c2ccccc2F)n1)[C@H]1CC[C@]2(CC1)OC(=O)c1ccncc12 | 0.8 nM | 28 mL/min/kg | < 7 mL/min/kg | 
O=C(Nc1ccn(-c2ccccc2F)n1)NC1CCC2(CC1)OC(=O)c1ccncc12 (mixture of isomers) | 849 nM |  |  | 
CN(C(=O)Nc1ccn(-c2ccccc2F)n1)[C@H]1CC[C@]2(CC1)OC(=O)c1ccccc12 | 0.7 nM | 165 mL/min/kg | 24 mL/min/kg | 
CN(C(=O)Nc1ccn(-c2ccccc2F)n1)[C@H]1CC[C@@]2(CC1)Cc1ccccc1C(=O)O2 | 2.4 nM | 290 mL/min/kg | 28 mL/min/kg | 
CCN(C(=O)Nc1cnc(-c2ccccc2)cn1)[C@H]1CC[C@@]2(CC1)Cc1ccccc1C(=O)O2 | 11 nM |  |  | 
O=C1O[C@]2(CC[C@@H](N(CC(F)(F)F)C(=O)Nc3cnc(-c4ccccc4)cn3)CC2)Cc2ccccc21 | 2330 nM |  | < 7 mL/min/kg | 
CN(C(=O)Nc1cnc(-c2ccccc2)cn1)[C@H]1CC[C@]2(CC1)OC(=O)c1ccncc12 | 1 nM | < 25 mL/min/kg | < 6 mL/min/kg | Cp(f) [5]: 67 nM; Ki [6]: > 10000 nM; Ratio [7]: 3.3; Activity [8]: <10%; Ratio [9]: 25; Concentration [10]: 27 nM; Activity [1]: inactive; half-life [11]: 2 h; bioavailability [12]: 80%
CN(C(=O)Nc1ccn(-c2ccccc2F)n1)[C@H]1CC[C@@]2(CC1)OC(=O)c1ccccc12 | 22 nM |  |  | 
CN(C(=O)Nc1ccn(-c2ccccc2F)n1)[C@H]1CC[C@]2(CC1)COc1ccccc12 | 8 nM | > 1120 mL/min/kg | 68 mL/min/kg | 
CN(C(=O)Nc1ccn(-c2ccccc2F)n1)[C@H]1CC[C@]2(CC1)OCc1ccccc12 | 10 nM | > 1120 mL/min/kg | 67 mL/min/kg | 
CN(C(=O)Nc1cnc(-c2ccccc2)cn1)[C@H]1CC[C@@]2(CC1)OC(=O)c1ccncc12 | 0.9 nM | 12 mL/min/kg | < 7 mL/min/kg | 
